# Assay results from ChEMBL document CHEMBL1671691 (Antimicrob Agents Chemother, 2010).
# Tests used:
# [1] = test system: Influenza A virus; assay: Antiviral activity against Influenza A virus (A/Mexico/4604/2009(H1N1)) infected in MDCK cells from ATCC assessed as log reduction in viral titer at 1.6 uM after 24 hrs by immunofluorescent assay; assay type: functional
# In short: (§1)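 Yield reduction in MDCK-ATCC or MDCK-Mill Hill cells infected at MOI ∼0.01. Adsorption 1 h at 4°C, washed, then DMEM with 2 μg/ml TPCK-trypsin and drug. At 24 h, supernatants were titrated by immunofluorescent focus assay on MDCK cells with anti-NP monoclonals and FITC secondary. Titres as log10 FFU per 100 μl; detection limit <10 FFU. Quadruplicate, mean ± SD.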
# [2] = test system: Influenza A virus; assay: Antiviral activity against Influenza A virus (A/Mexico/4604/2009(H1N1)) infected in MDCK cells from ATCC assessed as log reduction in viral titer at 42.7 uM after 24 hrs by immunofluorescent assay; assay type: functional; in short: as §1
# [3] = test system: Influenza A virus; assay: Antiviral activity against Influenza A virus (A/California/04/2009(H1N1)) infected in MDCK cells from ATCC assessed as log reduction in viral titer at 1.6 uM after 24 hrs by immunofluorescent assay; assay type: functional; in short: as §1
# [4] = test system: Influenza A virus; assay: Antiviral activity against sInfluenza A virus (A/California/04/2009(H1N1)) infected in MDCK cells from Mill Hill assessed as log reduction in viral titer at 4.7 uM after 24 hrs by immunofluorescent assay; assay type: functional
# In short: (§2)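 MDCK cells (ATCC or Mill Hill) infected with 2009 pandemic H1N1 at MOI ~0.01, 1 h adsorption at 4°C, washed. DMEM with 2 μg/ml TPCK-trypsin plus drug for 24 h at 37°C. Supernatants titrated on MDCK cells by focus formation: methanol/acetic acid fixation, anti-nucleoprotein MAbs, FITC secondary, foci counted. Titre as log10 FFU per 100 μl; detection limit <10 FFU; quadruplicate wells.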
# [5] = test system: Influenza A virus; assay: Antiviral activity against sInfluenza A virus (A/Washington/29/2009(H1N1)) infected in MDCK cells from ATCC assessed as log reduction in viral titer at 4.7 uM after 24 hrs by immunofluorescent assay; assay type: functional, Influenza A virus (A/Washington/29/2009(H1N1)); in short: as §2
# [6] = test system: Influenza A virus; assay: Antiviral activity against Influenza A virus (A/Illinois/10/2009(H1N1)) infected in MDCK cells from Mill Hill assessed as log reduction in viral titer at 4.7 uM after 24 hrs by immunofluorescent assay; assay type: functional; in short: as §1
# [7] = test system: Influenza A virus; assay: Antiviral activity against Influenza A virus (A/Mexico/4604/2009(H1N1))infected in MDCK cells from Mill Hill assessed as log reduction in viral titer at 4.7 uM after 24 hrs by immunofluorescent assay; assay type: functional; in short: as §1
# [8] = test system: Influenza A virus; assay: Antiviral activity against sInfluenza A virus (A/Washington/29/2009(H1N1))) infected in MDCK cells from Mill Hill assessed as log reduction in viral titer at 14.2 uM after 24 hrs by immunofluorescent assay; assay type: functional, Influenza A virus (A/Washington/29/2009(H1N1)); in short: as §2
# [9] = test system: Influenza A virus; assay: Antiviral activity against Influenza A virus (A/Mexico/4604/2009(H1N1)) infected in MDCK cells from ATCC assessed as log reduction in viral titer at 128 uM after 24 hrs by immunofluorescent assay; assay type: functional; in short: as §1
# [10] = test system: Influenza A virus; assay: microbe, parasite or virus in culture; settings: (A/Swine/South Dakota/03/2008(H1N1)), MDCK, 72 h
# [11] = test system: Influenza A virus; assay: Antiviral activity against sInfluenza A virus (A/Washington/29/2009(H1N1)) infected in MDCK cells from ATCC assessed as log reduction in viral titer at 14.2 uM after 24 hrs by immunofluorescent assay; assay type: functional, Influenza A virus (A/Washington/29/2009(H1N1)); in short: as §2
# [12] = test system: Influenza A virus; assay: microbe, parasite or virus in culture; settings: (A/turkey/VA/4529/2002 (H7N2)), MDCK, 72 h
# [13] = test system: Influenza A virus; assay: Antiviral activity against sInfluenza A virus (A/Washington/29/2009(H1N1)) infected in MDCK cells from Mill Hill assessed as log reduction in viral titer at 4.7 uM after 24 hrs by immunofluorescent assay; assay type: functional, Influenza A virus (A/Washington/29/2009(H1N1)); in short: as §2
# [14] = test system: Influenza A virus; assay: Antiviral activity against Influenza A virus (A/Mexico/4604/2009(H1N1)) infected in MDCK cells from Mill Hill assessed as log reduction in viral titer at 42.7 uM after 24 hrs by immunofluorescent assay; assay type: functional; in short: as §1
# [15] = test system: Influenza A virus; assay: Antiviral activity against Influenza A virus (A/California/04/2009(H1N1)) infected in MDCK cells from Mill Hill assessed as inhibition of viral replication after 3 days by microscopic analysis using crystal violet stain; assay type: functional
# [16] = test system: Influenza A virus; assay: Antiviral activity against sInfluenza A virus (A/California/04/2009(H1N1))infected in MDCK cells from ATCC assessed as log reduction in viral titer at 14.2 uM after 24 hrs by immunofluorescent assay; assay type: functional; in short: as §2
# [17] = test system: Influenza A virus; assay: Antiviral activity against sInfluenza A virus (A/Washington/29/2009(H1N1)) infected in MDCK cells from Mill Hill assessed as log reduction in viral titer at 42.7 uM after 24 hrs by immunofluorescent assay; assay type: functional, Influenza A virus (A/Washington/29/2009(H1N1)); in short: as §2
# [18] = test system: Influenza A virus; assay: Antiviral activity against sInfluenza A virus (A/California/04/2009(H1N1)) infected in MDCK cells from Mill Hill assessed as log reduction in viral titer at 42.7 uM after 24 hrs by immunofluorescent assay; assay type: functional; in short: as §2
# [19] = test system: Influenza A virus; assay: microbe, parasite or virus in culture; settings: (A/Ecuador/5179/2008(H1N1)), MDCK, 72 h
# [20] = test system: Influenza A virus; assay: microbe, parasite or virus in culture; settings: (A/Brazil/1067/2008(H1N1)), MDCK, 72 h
# [21] = test system: Influenza A virus; assay: Antiviral activity against Influenza A virus (A/Mexico/4604/2009(H1N1)) infected in MDCK cells from Mill Hill assessed as log reduction in viral titer at 14.2 uM after 24 hrs by immunofluorescent assay; assay type: functional; in short: as §1
# [22] = test system: Influenza A virus; assay: Antiviral activity against Influenza A virus (A/California/04/2009(H1N1)) infected in MDCK cells from Mill Hill assessed as log reduction in viral titer at 1.6 uM after 24 hrs by immunofluorescent assay; assay type: functional; in short: as §1
# [23] = test system: Influenza A virus; assay: microbe, parasite or virus in culture; settings: (A/duck/Vietnam/NCVD93/2007 clade 2.3.4 (H5N1)), MDCK, 72 h
# [24] = test system: Influenza A virus; assay: Antiviral activity against Influenza A virus (A/Illinois/10/2009(H1N1)) infected in MDCK cells from Mill Hill assessed as log reduction in viral titer at 128 uM after 24 hrs by immunofluorescent assay; assay type: functional; in short: as §1
# [25] = test system: Influenza A virus; assay: Antiviral activity against Influenza A virus (A/Mexico/4604/2009(H1N1)) infected in MDCK cells from Mill Hill assessed as log reduction in viral titer at 1.6 uM after 24 hrs by immunofluorescent assay; assay type: functional; in short: as §1
smiles,measurement,setting,value
NC(=O)c1nc(F)cnc1O [FAVIPIRAVIR],log10FFU,[1],4.4
same,log10FFU,[2],1.8
same,log10FFU,[3],2.7
same,log10FFU,[4],3.6
same,log10FFU,[5],3.9
same,log10FFU,[6],3.8
same,log10FFU,[7],6.2
same,log10FFU,[8],3.1
same,log10FFU,[9],<1
same,EC50,[10],0.83 µM
same,log10FFU,[11],2.2
same,EC50,[12],1.53 µM
same,log10FFU,[13],4.7
same,log10FFU,[14],2.1
same,log10FFU,[15],3.75
same,log10FFU,[16],<1
same,log10FFU,[17],1.5
same,log10FFU,[18],<1
same,EC50,[19],2.48 µM
same,EC50,[20],1.85 µM
same,log10FFU,[21],4.6
same,log10FFU,[22],4.1
same,EC50,[23],1.59 µM
same,log10FFU,[24],<1
same,log10FFU,[25],6.2
